In ChEMBL document CHEMBL1140862, “Berberine analogues as a novel class of the low-density-lipoprotein receptor up-regulators: synthesis, structure-activity relationships, and cholesterol-lowering efficacy” (J Med Chem, 2009):
Active and inactive are the calls of the source. The calls are words filed in the database; no cut-off is given here.

Columns and labels:
HepG2 [1] = test: Induction of LDLR mRNA expression in human HepG2 cells after 12 hrs by RT-PCR assay relative to untreated control; format: functional
Summary of the method: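 HepG2 cells kept in RPMI-1640 with 10% FBS, moved 24 h before dosing to 10% LPDS, then at ~80% confluence to RPMI-1640 with 0.5% LPDS plus compound (5.0 µg/mL in table; concentrations as indicated in figure), 12 h, 37 °C. Total RNA reverse-transcribed, TaqMan real-time PCR, comparative CT method with GAPDH reference; fold of untreated cells (=1); mean of three experiments.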

[2] = Elimination half life in po dosed human; format: ADME, organism-based; details: in vivo, read-out: beta t1/2 (converted)
Rattus norvegicus [3] = test: Reduction of blood cholesterol level in hyperlipidemic Sprague-Dawley rat at 100 mg/kg, po daily twice; format: functional, organism-based; design: dose 100 mg/kg; details: TDE = time-dependent effect
Mus musculus [4] = test: Reduction of blood low density lipoprotein cholesterol level in hyperlipidemic C57BL/6J mouse at 100 mg/kg, po daily twice for 21 days relative to control; format: functional; design: scale not given: the % may be the effect or the level left
Summary of the method: (§1)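 Male C57BL/6J mice fed HFHC diet 8 weeks, then gavaged twice daily (0.2 mL saline suspension) at 100 (mg/kg)/day for 21 days (n = 8; untreated n = 6). Fasted tail-snip blood; total cholesterol and LDL-c by commercial kits relative to untreated control.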

Rattus norvegicus [5] = test: Reduction of blood low density lipoprotein cholesterol level in hyperlipidemic Sprague-Dawley rat at 100 mg/kg, po daily twice; format: functional, organism-based; design: dose 100 mg/kg; details: TDE = time-dependent effect
Rattus norvegicus [6] = test: Reduction of blood cholesterol level in hyperlipidemic Sprague-Dawley rat at 100 mg/kg, po daily twice for 30 days relative to control; format: functional; design: scale not given: the % may be the effect or the level left
Summary of the method: (§2)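 Male Sprague-Dawley rats on HFHC diet 8 weeks, then saline suspension by gavage at 100 (mg/kg)/day, twice daily, 30 days (n = 8; untreated HFHC n = 6; normal-diet controls). Fasted tail-snip blood at end point; total cholesterol and LDL-c by commercial kits; percent reduction versus untreated HFHC control; mean ± SEM.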

Rattus norvegicus [7] = test: Reduction of blood low density lipoprotein cholesterol level in hyperlipidemic Sprague-Dawley rat at 100 mg/kg, po daily twice for 30 days relative to control; format: functional; design: scale not given: the % may be the effect or the level left; summary of the method: as §2
Rattus norvegicus [8] = test: Induction of HMG-CoA reductase mRNA expression in hyperlipidemic Sprague-Dawley rat liver at 100 mg/kg, po daily twice for 30 days by RT-PCR; format: functional, organism-based; design: dose 100 mg/kg
Summary of the method: (§3)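 Male Sprague-Dawley rats (180 ± 10 g) fed HFHC diet (2% cholesterol, 10% yolk powder, 15% lard, 0.2% sodium cholate) 8 weeks, then gavaged with compound suspended in saline, 100 (mg/kg)/day, twice daily, 30 days (n = 8; untreated n = 6). Liver RNA, TaqMan real-time RT-PCR, comparative CT with GAPDH; fold of untreated HFHC control.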

Bel-7402 = test: Induction of LDLR […] in human Bel7402 cells after 12 hrs by RT-PCR assay relative to control; format: functional, cell-based
HepG2 [9] = test: Induction of LDLR protein expression in human HepG2 cells at 10 ug/mL after 12 hrs by flow cytometry; format: functional, cell-based
Summary of the method: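 HepG2 cells in LPDS medium treated 12 h with 10 µg/mL compound, detached, fixed in 2% paraformaldehyde at 4 °C overnight, blocked, stained on ice 1 h with rabbit polyclonal anti-LDLR (1:25), then FITC goat anti-rabbit IgG (1:50) 30 min; normal rabbit IgG background control; cell-surface fluorescence by flow cytometry.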

Mus musculus [10] = test: Reduction of blood cholesterol level in hyperlipidemic C57BL/6J mouse at 100 mg/kg, po daily twice for 21 days relative to control; format: functional; design: scale not given: the % may be the effect or the level left; summary of the method: as §1
Rattus norvegicus [11] = test: Induction of LDLR mRNA expression in hyperlipidemic Sprague-Dawley rat liver at 100 mg/kg, po daily twice for 30 days by RT-PCR relative to control; format: functional; summary of the method: as §3
Mus musculus [12] = test: Acute toxicity in Kunming mouse assessed as brain damage upto 5000 mg/kg, po after 14 days by hematoxylin and eosin staining; format: organism-based; design: dose 5000 mg/kg, route oral; details: in vivo, 336 h
Summary of the method: (§4)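 Male Kunming mice (19 ± 1 g), six per group, given a single oral dose of saline (control) or compound at 250, 1000 or 5000 mg/kg. Animals weighed daily and monitored 14 days. Then sacrificed; liver, kidney, heart, lung, brain and colon fixed in 10% formaldehyde at room temperature and examined by H&E histology.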

Rattus norvegicus [13] = test: Toxicity in hyperlipidemic Sprague-Dawley rat assessed as food intake reduction at 100 mg/kg, po daily twice for 30 days; format: organism-based; design: dose 100 mg/kg, route oral; details: in vivo, 720 h
Summary of the method: (§5)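 Hyperlipidemic Sprague-Dawley rats (HFHC diet 8 weeks) gavaged with saline suspension, 100 (mg/kg)/day twice daily, 30 days. Body weight and food intake monitored; fasted blood before and after treatment assayed with commercial kits for AST, ALT, BUN and creatinine; mean and sd.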

Rattus norvegicus [14] = test: Toxicity in hyperlipidemic Sprague-Dawley rat assessed as liver and kidney function abnormalities at 100 mg/kg, po daily twice for 30 days; format: organism-based; design: dose 100 mg/kg, route oral; details: in vivo, 720 h; summary of the method: as §5
Rattus norvegicus [15] = test: Toxicity in hyperlipidemic Sprague-Dawley rat assessed as weight loss at 100 mg/kg, po daily twice for 30 days; format: organism-based; design: dose 100 mg/kg, route oral; details: in vivo, 720 h; summary of the method: as §5
Mus musculus [16] = test: Acute toxicity in Kunming mouse assessed as liver damage upto 5000 mg/kg, po after 14 days by hematoxylin and eosin staining; format: organism-based; design: dose 5000 mg/kg, route oral; details: in vivo, 336 h; summary of the method: as §4
Rattus norvegicus [17] = test: Induction of LDLR mRNA expression in hyperlipidemic Sprague-Dawley rat liver at 100 mg/kg, po daily twice for 17 days by RT-PCR relative to control; format: functional, organism-based; design: dose 100 mg/kg
Summary of the method: (§6)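 Hyperlipidemic male Sprague-Dawley rats (HFHC diet 8 weeks) untreated (n = 6) or gavaged twice daily with saline suspension at 100 or 300 (mg/kg)/day (n = 8 each) for 17 days. Liver total RNA, real-time RT-PCR for LDLR, GAPDH-normalized, fold of HFHC group (=1); mean ± SE, one-way ANOVA.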

Rattus norvegicus [18] = test: Reduction of blood cholesterol level in hyperlipidemic Sprague-Dawley rat at 300 mg/kg, po daily twice for 17 days relative to control; format: functional; design: scale not given: the % may be the effect or the level left
Summary of the method: (§7)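 Hyperlipidemic Sprague-Dawley rats (HFHC diet 8 weeks) untreated (n = 6) or gavaged twice daily with saline suspension at 100 or 300 (mg/kg)/day (n = 8 each) for 17 days; fasted tail-snip blood at end point; total cholesterol and LDL-c by commercial kits, relative to untreated control.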

Rattus norvegicus [19] = test: Reduction of blood low density lipoprotein cholesterol level in hyperlipidemic Sprague-Dawley rat at 100 mg/kg, po daily twice for 17 days relative to control; format: functional; design: scale not given: the % may be the effect or the level left; summary of the method: as §7
Mus musculus [20] = test: Acute toxicity in po dosed Kunming mouse after 14 days; format: organism-based; details: in vivo, 336 h; summary of the method: as §4
Rattus norvegicus [21] = test: Reduction of blood cholesterol level in hyperlipidemic Sprague-Dawley rat at 100 mg/kg, po daily twice for 17 days relative to control; format: functional; design: scale not given: the % may be the effect or the level left; summary of the method: as §7
Mus musculus [22] = test: Acute toxicity in Kunming mouse assessed as change in body weight at 1000 mg/kg, po; format: organism-based; design: dose 1000 mg/kg, route oral; details: in vivo; summary of the method: as §4
Mus musculus [23] = test: Acute toxicity in Kunming mouse assessed as kidney damage upto 5000 mg/kg, po after 14 days by hematoxylin and eosin staining; format: organism-based; design: dose 5000 mg/kg, route oral; details: in vivo, 336 h; summary of the method: as §4
Mus musculus [24] = test: Acute toxicity in Kunming mouse assessed as heart damage upto 5000 mg/kg, po after 14 days by hematoxylin and eosin staining; format: organism-based; design: dose 5000 mg/kg, route oral; details: in vivo, 336 h; summary of the method: as §4
Mus musculus [25] = test: Induction of LDLR mRNA expression in hyperlipidemic C57BL/6J mouse liver at 100 mg/kg, po daily twice for 21 days by RT-PCR relative to control; format: functional
Summary of the method: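 Male C57BL/6J mice (21 ± 2 g) fed HFHC diet 8 weeks, then gavaged twice daily with saline suspension at 100 (mg/kg)/day for 21 days (n = 8; untreated n = 6). Liver LDLR mRNA by TaqMan real-time RT-PCR, comparative CT with GAPDH, relative to untreated control.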

Mus musculus [26] = test: Acute toxicity in Kunming mouse assessed as colon damage upto 5000 mg/kg, po after 14 days by hematoxylin and eosin staining; format: organism-based; design: dose 5000 mg/kg, route oral; details: in vivo, 336 h; summary of the method: as §4
Mus musculus [27] = test: Acute toxicity in Kunming mouse assessed as change in body weight at 250 mg/kg, po; format: organism-based; design: dose 250 mg/kg, route oral; details: in vivo; summary of the method: as §4
Mus musculus [28] = test: Acute toxicity in po dosed Kunming mouse assessed as lung damage upto 5000 mg/kg, po after 14 days by hematoxylin and eosin staining; format: organism-based; design: dose 5000 mg/kg, route oral; details: in vivo, 336 h; summary of the method: as §4
Rattus norvegicus [29] = test: Reduction of blood low density lipoprotein cholesterol level in hyperlipidemic Sprague-Dawley rat at 300 mg/kg, po daily twice for 17 days relative to control; format: functional; design: scale not given: the % may be the effect or the level left; summary of the method: as §7
Rattus norvegicus [30] = test: Induction of LDLR mRNA expression in hyperlipidemic Sprague-Dawley rat liver at 300 mg/kg, po daily twice for 17 days by RT-PCR relative to control; format: functional; summary of the method: as §6

CC[N+]12CCc3cc4c(cc3C1Cc1ccc(OC)c(OC)c1C2)OCO4.[Br-] (stereo unspecified)
fold change (FC) (HepG2 [1]): 1

COc1cc2c(cc1OC)C[N+]1(Cc3ccccc3)CCc3cc4c(cc3C1C2)OCO4.[Br-] (stereo unspecified)
fold change (FC) (HepG2 [1]): 0.9

COc1ccc2c(Cc3ccccc3)c3[n+](cc2c1OC)CCc1cc2c(cc1-3)OCO2.[Br-]
fold change (FC) (HepG2 [1]): 1.4

CCCCCCc1c2[n+](cc3cc(OC)c(OC)cc13)CCc1cc3c(cc1-2)OCO3.[Cl-]
fold change (FC) (HepG2 [1]): 1.1

COc1ccc2cc3[n+](cc2c1OC)CCc1cc2c(cc1-3)OCO2.[Cl-] [BERBERINE CHLORIDE]
half-life [2]: 2.94 h
Activity (Rattus norvegicus [3]): tde
Activity (Mus musculus [4]): 23.9%
Activity (Rattus norvegicus [5]): tde
Activity (Rattus norvegicus [6]): 27.4%
Activity (Rattus norvegicus [7]): 31.6%
Activity (Rattus norvegicus [8]): inactive
Activity (Bel-7402): Active
fold change (FC) (HepG2 [1]): 2.2
Activity (HepG2 [9]): Active
Activity (Mus musculus [10]): 16.7%

COc1ccc2c(c1OC)CN1CCc3cc4c(cc3[C@@H]1C2)OCO4 [CANADINE]
fold change (FC) (HepG2 [1]): 1

COc1cc2c(cc1O)-c1cc3ccc(OC)c(OC)c3c[n+]1CC2.[I-] [COLUMBAMINE IODIDE]
fold change (FC) (HepG2 [1]): 1

COc1cc2cc3[n+](cc2cc1OC)CCc1cc2c(cc1-3)OCO2.[Cl-] [PSEUDOBERBERINE]
fold change (FC) (Rattus norvegicus [11]): 2.9
Activity (Mus musculus [12]): Non-toxic
Activity (Rattus norvegicus [13]): Non-toxic
Activity (Rattus norvegicus [14]): Non-toxic
Activity (Rattus norvegicus [15]): Non-toxic
Activity (Mus musculus [16]): Non-toxic
Activity (Rattus norvegicus [3]): tde
Activity (Rattus norvegicus [17]): Active
Activity (Rattus norvegicus [18]): 46.3%
Activity (Rattus norvegicus [19]): 31%
Activity (Mus musculus [20]): Non-toxic
Activity (Rattus norvegicus [21]): 28.5%
Activity (Mus musculus [4]): 39%
Activity (Rattus norvegicus [5]): tde
Activity (Rattus norvegicus [6]): 42.6%
Activity (Mus musculus [22]): Non-toxic
Activity (Mus musculus [23]): Non-toxic
Activity (Mus musculus [24]): Non-toxic
fold change (FC) (Mus musculus [25]): 3.2
Activity (Mus musculus [26]): Non-toxic
Activity (Mus musculus [27]): Non-toxic
Activity (Rattus norvegicus [7]): 49.4%
Activity (Rattus norvegicus [8]): inactive
Activity (Mus musculus [28]): Non-toxic
fold change (FC) (HepG2 [1]): 3.5
Activity (HepG2 [9]): Active
Activity (Mus musculus [10]): 29.7%
Activity (Rattus norvegicus [29]): 53.6%
fold change (FC) (Rattus norvegicus [30]): 4.8
